Reference: ChEMBL document CHEMBL1123578, “Stereochemical studies on the cytochrome P-450 catalyzed oxidation of (S)-nicotine to the (S)-nicotine delta 1'(5')-iminium species” (J Med Chem, 1987)

Key:
Format in all cases: functional
Settings in all cases: Microsome
Oryctolagus cuniculus [1] = organism: Oryctolagus cuniculus; assay: Percent Deuterium retention was measured for the corresponding alpha-cyano amine in the Dutch rabbit liver microsomes and value from experiment V are reported.
How it was run: (§1)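 Liver microsomes from male Dutch rabbits (homogenized in 2 mL KCl/g liver), 3 mg protein/mL. The E or Z (S)-nicotine-5'-d1 (0.5 mM) was incubated in 0.2 M K phosphate pH 7.4 with 1.5 mM MgCl2, 1.0 mM NaCN and 1 mg/mL NADPH for 30 min at 37 °C.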

Oryctolagus cuniculus [2] = organism: Oryctolagus cuniculus; assay: Percent Deuterium retention was measured for the corresponding alpha-cyano amine in the Dutch rabbit liver microsomes and value from experiment III are reported.; how it was run: as §1
Homo sapiens [3] = organism: Homo sapiens; assay: Percent Deuterium retention was measured for the corresponding alpha-cyano amine in the human liver microsomes and value from experiment II are reported.
How it was run: (§2)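 Human liver microsomes from three separate sources (homogenized in 4 mL KCl/g liver), 3 mg protein/mL. E or Z (S)-nicotine-5'-d1 (0.5 mM) was incubated 30 min at 37 °C in 0.2 M K phosphate pH 7.4 with 1.5 mM MgCl2, 1.0 mM NaCN and 1 mg/mL NADPH. The 5'-cyano adducts were ether-extracted and measured by GC-EIMS SIM (m/z 109-111) with isotope and contaminant corrections.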

Homo sapiens [4] = organism: Homo sapiens; assay: Percent Deuterium retention was measured for the corresponding alpha-cyano amine in the human liver microsomes and value from experiment III are reported.; how it was run: as §2
Oryctolagus cuniculus [5] = organism: Oryctolagus cuniculus; assay: Percent Deuterium retention was measured for the corresponding alpha-cyano amine in the Dutch rabbit liver microsomes and value from experimentI V are reported.; how it was run: as §1
Oryctolagus cuniculus [6] = organism: Oryctolagus cuniculus; assay: Percent Deuterium retention was measured for the corresponding alpha-cyano amine in the Dutch rabbit liver microsomes and value from experiment II are reported.; how it was run: as §1
Oryctolagus cuniculus [7] = organism: Oryctolagus cuniculus; assay: Percent Deuterium retention was measured for the corresponding alpha-cyano amine in the Dutch rabbit liver microsomes and value from experiment I are reported.; how it was run: as §1
Homo sapiens [8] = organism: Homo sapiens; assay: Percent Deuterium retention was measured for the corresponding alpha-cyano amine in the human liver microsomes and value from experiment I are reported.; how it was run: as §2
Oryctolagus cuniculus [9] = organism: Oryctolagus cuniculus; assay: Percent Deuterium retention was measured for the corresponding alpha-cyano amine in the Dutch rabbit liver microsomes and value from experiment VI are reported.; how it was run: as §1
Oryctolagus cuniculus [10] = organism: Oryctolagus cuniculus; assay: Percent Deuterium retention was measured for the corresponding alpha-cyano amine in the Dutch rabbit liver microsomes and value from experiment IV are reported.; how it was run: as §1
Homo sapiens [11] = organism: Homo sapiens; assay: Percent Deuterium retention was measured for the corresponding alpha-cyano amine in the human liver microsomes and value from experiment III are reported; how it was run: as §2

Compound | Deuterium retention (Oryctolagus cuniculus [1]) [%] | Deuterium retention (Oryctolagus cuniculus [2]) [%] | Deuterium retention (Homo sapiens [3]) [%] | Deuterium retention (Homo sapiens [4]) [%] | Deuterium retention (Oryctolagus cuniculus [5]) [%] | Deuterium retention (Oryctolagus cuniculus [6]) [%] | Deuterium retention (Oryctolagus cuniculus [7]) [%] | Deuterium retention (Homo sapiens [8]) [%] | Deuterium retention (Oryctolagus cuniculus [9]) [%] | Deuterium retention (Oryctolagus cuniculus [10]) [%] | Deuterium retention (Homo sapiens [11]) [%]
CN1[C@H](C#N)CC[C@H]1c1cccnc1 | 27 | 30 | 24 | 3 | 28 | 22 | 34 | 3 | 16 |  | 
CN1[C@@H](C#N)CC[C@H]1c1cccnc1 | 77 | 89 | 84 |  |  | 81 | 87 | 92 | 88 | 79 | 91
